Measurements published in PubChem BioAssay AID493103 (Broad Institute, 2011).
Inconclusive results are not listed. Active and inactive are the calls of the source.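 How the source made its calls: active means compounds whose fitted half-maximal concentration lies within ten times the top tested dose in every run, with signal falling; inconclusive means runs disagree, or unclear curves such as poor fits; inactive means every run inactive, including rises in signal.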

test system: Vibrio harveyi BB721 quorum sensing luminescence, 9 h; assay: V. harveyi quorum sensing luminescence inhibition, dose response, counter-screen for LuxS inhibitor project, strain BB721, dry powder, set 3 (AID 493103); conditions: not given
In short: (§1)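 Material: V. harveyi BB721 quorum-sensing strain / Input: bacterial culture diluted to starting OD600 of 0.0005 / Buffer or medium: AB medium / Times: 9 h compound exposure, 30 °C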

| SMILES | AC50 |
| --- | --- |
| O=S(=O)(Nc1cccnc1)c1ccc(Oc2ccccc2)cc1 | 1.02 µM |
| C[C@@H]1CN([C@H](C)CO)C(=O)c2ccccc2-c2ccccc2CO[C@@H]1CN(C)Cc1ccc(Oc2ccccc2)cc1 | 13.8 µM |
| C[C@H](CO)N1C[C@H](C)[C@@H](CN(C)Cc2ccc3c(c2)OCO3)Oc2c(NC(=O)NC3CCCCC3)cccc2C1=O | 8.89 µM |
| O=C1C=C/C(=C/Br)O1 | 4.47 µM |
| C=Cn1c(C(=O)O)ccc1-c1ccc(Cl)cc1 | 16.2 µM |

test system: not listed separately; assay: as above; conditions: Vibrio harveyi BB721 quorum sensing luminescence, 9 h; at 16 µM (top of the series)
In short: as §1

| SMILES | activity change, negative = inhibition |
| --- | --- |
| C[C@@H]1CN([C@@H](C)CO)C(=O)Cc2cc(NC(=O)CCCN(C)C)ccc2O[C@H]1CN(C)CC1CCCCC1 | 13.8% (inactive) |
| C[C@H](CO)N1C[C@H](C)[C@H](CN(C)Cc2ccc(C(=O)O)cc2)Oc2ncc(-c3ccc(C(=O)N(C)C)cc3)cc2C1=O | 0.806% (inactive) |
| C=Cn1c(C(=O)O)ccc1-c1cccs1 | -7.12% (inactive) |
| C[C@@H]1CCCCO[C@@H](CN(C)Cc2ccncc2)[C@H](C)CN([C@H](C)CO)C(=O)c2cc(NC(=O)C3CCCCC3)ccc2O1 | -3.87% (inactive) |
| C[C@@H]1CCCCO[C@@H](CN(C)C(=O)Nc2ccc(C(F)(F)F)cc2)[C@H](C)CN([C@@H](C)CO)C(=O)c2cc(NC(=O)CCC(F)(F)F)ccc2O1 | 2.01% (inactive) |
| C[C@H](CO)N1C[C@H](C)[C@@H](CN(C)C(=O)Nc2ccc(C(F)(F)F)cc2)Oc2ccc(NC(=O)Nc3ccc4c(c3)OCO4)cc2C1=O | -10.5% (inactive) |
| CNC[C@@H]1Oc2ccc(NC(=O)C3CCCCC3)cc2CC(=O)N([C@@H](C)CO)C[C@H]1C | 1.18% (inactive) |
| Cc1ccc(S(=O)(=O)Nc2ccc3c(c2)C(=O)N([C@H](C)CO)C[C@H](C)[C@@H](CN(C)Cc2ccc(C(F)(F)F)cc2)O3)cc1 | -2.52% (inactive) |
| Cc1ccc(S(=O)(=O)Nc2ccc3c(c2)CC(=O)N([C@@H](C)CO)C[C@@H](C)[C@H](CN(C)C(=O)Nc2ccc(F)cc2)O3)cc1 | 3.81% (inactive) |
| C[C@@H]1CCCCO[C@@H](CN(C)C(=O)Nc2cccc3ccccc23)[C@H](C)CN([C@H](C)CO)C(=O)c2cc(NC(=O)CCC(F)(F)F)ccc2O1 | 2% (inactive) |
| C[C@@H]1CN([C@@H](C)CO)C(=O)Cc2cc(NC(=O)CCN3CCOCC3)ccc2O[C@H]1CN(C)C(=O)Nc1ccc(C(F)(F)F)cc1 | 6.93% (inactive) |
| C[C@@H]1CN([C@@H](C)CO)C(=O)Cc2cc(NC(=O)CCN3CCOCC3)ccc2O[C@H]1CN(C)C(=O)Nc1ccc(F)cc1 | 1.22% (inactive) |
| C[C@@H]1CCCCO[C@@H](CN(C)Cc2ccc(C(=O)O)cc2)[C@H](C)CN([C@H](C)CO)C(=O)c2cc(NC(=O)CCCN(C)C)ccc2O1 | -5.01% (inactive) |
| C[C@H]1CN([C@@H](C)CO)C(=O)c2cc(NC(=O)Nc3ccc4c(c3)OCO4)ccc2O[C@@H]1CN(C)C(=O)Nc1ccc(C(F)(F)F)cc1 | -0.179% (inactive) |
| O=S(=O)(Nc1ccccn1)c1ccccc1 | 1.3% (inactive) |
| C[C@@H]1CN([C@H](C)CO)C(=O)c2cccc(NC(=O)Nc3ccc(C(F)(F)F)cc3)c2O[C@@H]1CN(C)C(=O)Nc1ccc(C(F)(F)F)cc1 | -11.1% (inactive) |
